According to PubChem BioAssay AID2300 (The Scripps Research Institute Molecular Screening Center, 2010):
Among all 320,000 compounds or so, about 380 (0.12%) were called active. The sample as a whole holds a higher share of actives than the screen did. Values without a mark were called inactive.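 Rule for the calls: active = percent inhibition above the cutoff of mean plus 3 SD of all tested compounds, set per screening campaign (cut at about 20% in these data); inactive = the rest.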

Molecular target: Photoreceptor-specific nuclear receptor (Homo sapiens) (UniProt Q9Y5X4)
Experiment: inhibitors of NR2E3-RetCOR corepressor binding, primary screen, NR2E3 agonist project, biochemical, TR-FRET, GST-NR2E3, biotin-RetCOR (AID 2300);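 note: 0% = DMSO wells and 100% = biotin wells as full block of FRET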
Conditions: 1536-well, at 4.78 µM, stronger effect = higher value
Summary of the method: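 Material: NR2E3–RetCOR corepressor complex / Amount: 1.35 nM GST-NR2E3 / Medium: Tris pH 7.5 / Compound: single nominal compound dose of 4.8 µM / Incubation: 5 h at 4 °C / Technique: TR-FRET, Eu(K)-anti-GST donor, streptavidin-D2 acceptor, ex 340, em 617/671 nm / Read-out basis: percent loss of FRET ratio relative to control wells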

Photoreceptor-specific nuclear receptor (Homo sapiens), sequence (Q9Y5X4 whole entry, looked up): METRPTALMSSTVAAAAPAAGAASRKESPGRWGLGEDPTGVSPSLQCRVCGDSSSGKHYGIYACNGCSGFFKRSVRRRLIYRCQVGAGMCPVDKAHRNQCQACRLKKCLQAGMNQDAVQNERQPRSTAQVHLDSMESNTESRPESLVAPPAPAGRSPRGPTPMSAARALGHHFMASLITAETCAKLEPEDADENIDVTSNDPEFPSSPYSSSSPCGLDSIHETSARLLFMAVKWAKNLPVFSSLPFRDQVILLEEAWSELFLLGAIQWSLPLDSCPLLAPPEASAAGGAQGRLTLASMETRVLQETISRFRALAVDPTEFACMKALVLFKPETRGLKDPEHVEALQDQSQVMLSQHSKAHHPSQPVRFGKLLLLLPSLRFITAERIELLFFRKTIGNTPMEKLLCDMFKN

Compound | inhibition of corepressor binding
Cc1ccc(C(C)C)c(OCc2nnc(SCC(=O)Nc3nccs3)n2C)c1 | 2.5%
CCN(CC)S(=O)(=O)c1ccc(N(C)Cc2cccc(OC)c2OC)nc1 | -0.21%
CCCC(=O)N1CCC(CCC(=O)NC2CC2)CC1 | 0.01%
CC(C)CCNC(=O)C1CCCN(S(=O)(=O)c2ccc(F)cc2)C1 (stereo not drawn) | 2.4%
O=C(Oc1ccccc1)Oc1ccc2c(c1)oc(=O)c1ccccc12 | 26% (active)
CCOc1cc(C2/C(=C(/O)c3ccc(S(=O)(=O)N4CCCCC4)cc3)C(=O)C(=O)N2CCOC)ccc1O (stereo not drawn) | 0.08%
Cc1ccc(C(=O)COC(=O)c2cccc(N3C(=O)c4c(C)nc5ccccc5c4C3=O)c2)cc1C | -4.34%
COc1ccc(-c2cc(C(=O)N/N=C/c3cccnc3)c3ccccc3n2)c(OC)c1 | 6.06%
O=C(Nc1nccs1)C1CCN(S(=O)(=O)c2ccc(Cl)c(C(F)(F)F)c2)CC1 | 5.22%
N#Cc1ccccc1Sc1ccccc1C(=O)OCC(=O)NC1CCCCC1 | 26.6% (active)
NNC(=O)CSc1nnc(-c2ccccc2)n1-c1ccccc1 | 3.63%
O=C1C(=O)N(CCN2CCOCC2)C(c2cccc(Cl)c2)/C1=C(/O)c1ccc2c(c1)OCO2 (stereo not drawn) | 31.6% (active)
C=CCOc1cccc(C2C(C(=O)c3ccc(C)o3)=C(O)C(=O)N2c2nnc(C)s2)c1 (stereo not drawn) | 14.1%
O=C(CSc1nc2c(cnn2-c2ccc(F)cc2)c(=O)[nH]1)N1CCCCCC1 | -0.57%
CCOC(=O)c1ccc(N=C2SC(C(=O)NC)CC(=O)N2CCc2ccccc2)cc1 (stereo not drawn) | -2.67%
O=C(COC(=O)CNS(=O)(=O)c1ccc(F)c(F)c1F)NC1CCCC1 | 1.54%
O=C(CNCc1ccco1)Nc1cc(S(=O)(=O)N2CCOCC2)ccc1N1CCCC1 | 6.04%
COCCNC(=O)CN1C(=O)CSc2ncccc21 | 4.79%
CC1(C)C2CCC1(CS(=O)(=O)NCCc1c[nH]c3ccccc13)C(=O)C2 (stereo not drawn) | -2.06%
Cc1ccc(C(=O)N/C(=C/c2ccc(-c3cccc([N+](=O)[O-])c3)o2)C(=O)NCCCN(C)C)cc1 | -3.84%
O=C(Nc1ccccn1)C1CCN(S(=O)(=O)c2ccc3c(c2)OCCO3)CC1 | 2.07%
Cc1ccc(NC(=O)C2(N3CCC3=O)CCCCC2)cc1 | 3.49%
CC(C)(C)NC(=O)/C(=C/c1cccnc1)NC(=O)c1ccco1 | -5.01%
O=C(NCC(c1ccco1)N1CCc2ccccc21)c1cccc(F)c1 (stereo not drawn) | -1.2%

Compound | inhibition of corepressor binding
COc1cc2[nH]c(=S)n(CCN3CCCCC3C)c(=O)c2cc1OC (stereo not drawn) | 0.84%
O=[N+]([O-])c1ccc(Oc2ccc(F)cc2Br)c2ccncc12 | 3.74%
O=c1ccc2c(-c3ccccc3S(=O)(=O)O)c3ccc(O)c(O)c3oc-2c1O | 13.9%
Cc1ccn(C(CC(=O)c2ccc(Br)cc2)C(=O)O)n1 (stereo not drawn) | 0.75%
CCOc1ccc(C(=O)Nc2cc(Cl)ccc2-n2cncn2)cc1OC | 1.32%
CCCOC(=O)c1c(NC(=O)c2cnn3c2NC(c2ccccc2)CC3C(F)(F)F)sc2c1CCCC2 (stereo not drawn) | 0.87%
N#Cc1ccc(C(=O)OCC(=O)NC(=O)NC2CCCCC2)cc1 | 0.11%
CC(=O)N=c1ncn(CC(COC(C)=O)OC(C)=O)c2nc[nH]c12 (stereo not drawn) | 0.37%
CC[N+](C)(CC)CCC[n+]1c(-c2ccccc2)c2cc(N)ccc2c2ccc(N)cc21 | 41.5% (active)
CN(c1ccccc1)S(=O)(=O)c1cccc(NC(=O)Cc2ccc(Cl)cc2)c1 | 4.43%
CCOc1cc(NC(=S)NCCCOC)c(OCC)cc1NC(=O)c1ccco1 | 1.79%
CCN(C(=O)COC(=O)/C=C/c1nc2ccccc2s1)C1CCS(=O)(=O)C1 (stereo not drawn) | -1.91%
CC(=O)Nc1sc2c(c1C(c1cccc(F)c1)N1CCN(CCO)CC1)CCCC2 (stereo not drawn) | 2.91%
C/C(=N/NC(=O)CSc1ccccn1)c1ccc([N+](=O)[O-])cc1 | 3.53%
CCCOC1CCCN(Cc2cn(C)nc2-c2ccccc2F)C1 (stereo not drawn) | -1.73%
Cc1cc(C)n(CC(C)NCc2c(C(=O)N3CCOCC3)nc3c(C)cccn23)n1 (stereo not drawn) | -0.74%
COc1cc(C(=O)NCC(c2ccco2)N2CCCC2)ccc1OCc1ccccc1 (stereo not drawn) | 2.49%
Fc1ccc(CNc2nc3ccccc3n3nnnc23)cc1 | -0.09%
Cc1c(Cl)cccc1NC(=O)[C@@]1(CC(=O)O)CC(/C=C/c2ccccc2)=NO1 | -2.16%
Cc1csc(Nc2ccc(Cl)cc2)[n+]1-c1ccc(Cl)cc1 | -0.2%
Cc1ccccc1NC(=O)COc1cccc2c1CCNC2=O | -2.78%
CC(C)C[C@@H](N)c1nnc(SCC(=O)c2ccc(Cl)cc2)o1 | -0.27%
C=C1c2c(Cl)ccc(O)c2C(O)=C2C(=O)[C@]3(O)C(O)=C(C(N)=O)C(=O)[C@@H](N(C)C)[C@@H]3[C@@H](O)C12 (stereo partly drawn) | 3.15%
Cc1nc(N2CCOCC2)c2c(C)c(C(=O)Nc3ccc(C(F)(F)F)cc3)sc2n1 | -0.86%

Compound | inhibition of corepressor binding
CSc1nc2c(c(=O)[nH]1)C(c1cccc(Cl)c1Cl)CC(=O)N2 (stereo not drawn) | 5.66%
Cn1c(=O)c(=O)n(C)c2cc(S(=O)(=O)CCC(=O)N3CCCCC3)ccc21 | 1.89%
O=C1NC(c2ccccc2)=NC1(Nc1ccccn1)C(F)(F)F (stereo not drawn) | 0.74%
Cc1ccc(C(=O)Nc2ccc(C)c(S(=O)(=O)N(C)C)c2)s1 | -3.92%
CCOc1cc(C2C(C(=O)c3ccco3)=C(O)C(=O)N2Cc2ccccc2)ccc1O (stereo not drawn) | 5.32%
O=C1C(=O)N(CCN2CCOCC2)C(c2ccccn2)/C1=C(/O)c1ccc(Cl)cc1 (stereo not drawn) | -1.05%
COc1ccc(C)cc1S(=O)(=O)NCCc1ccccc1 | 2.48%
CCOc1ccc2nc(C(=O)N3CCCC(C)C3)sc2c1 (stereo not drawn) | -1.62%
C=CCn1c(SCc2ccc(Cl)c(Cl)c2)nnc1C(CO)NC(=O)c1ccc(OC)cc1 (stereo not drawn) | -1.93%
O=C(COC(=O)c1ccc(F)cc1F)Nc1ncccn1 | 8.41%
COc1ccc2oc(C(=O)N(CC(C)C)C3CCS(=O)(=O)C3)c(C)c2c1 (stereo not drawn) | 3.14%
CCN1CCN(C(=O)C2(NC(=O)Nc3cccc(F)c3)CCCCC2)CC1 | 2.38%
CCOC(=O)N1CCC(=NNC(N)=O)CC1 | 0.68%
Cc1c(Cl)c([N+](=O)[O-])nn1CC(=O)NCCCN1CCOCC1 | 4.17%
CSc1sc(C(=O)NC(=O)NCc2cccnc2)c(C)c1-c1ccon1 | -5.08%
COc1cccc(N2C(=O)CN(Cc3ccccc3)C2=S)c1 | -3.57%
O=C(NCCO)C(=O)NCC(c1ccc2c(c1)OCO2)N1CCN(c2ccc(F)cc2)CC1 (stereo not drawn) | -1.84%
C[C@H](NC(=O)c1nc[nH]c1C(=O)NCC(=O)OC(C)(C)C)c1ccccc1 | -2.19%
N#Cc1c(N)nc2c3c(sc(=N)c2c1N)NC(=O)CC3c1ccccc1Cl (stereo not drawn) | 27.7% (active)
CN(C(=O)CN1C(=O)NC(C)(CCc2ccccc2)C1=O)c1ccccc1 (stereo not drawn) | 3.26%
O=C(N[C@@H](Cc1ccccc1)C(=O)OCc1ccccc1)c1nc[nH]c1C(=O)NC1CCNCC1 | 1.4%
O=C(NCCCN1CCOCC1)C1CCCN(S(=O)(=O)N2CCCCC2)C1 (stereo not drawn) | 0.58%
Cc1nc(SCC(=O)NC2CCCC2)[nH]c(=O)c1C | -2.03%
COc1cccc(N(CC(=O)NCCSc2ccccn2)S(C)(=O)=O)c1 | -2.09%

Compound | inhibition of corepressor binding
COc1ccc(C(=O)OCC(=O)c2ccc(Cl)s2)c(OC)c1OC | -1.77%
O=C(COC(=O)Cc1ccc(Br)cc1)Nc1c(F)c(F)c(F)c(F)c1F | -1.39%
CC(=O)COc1ccc2c(-c3ccccc3)cc(=O)oc2c1 | 3.24%
CCOc1ccc(NC(=O)N2CC=C(n3c(=O)[nH]c4ccccc43)CC2)cc1 | 1.76%
COc1ccc(C2CC(=O)Nc3sc(=N)c4c(N)c(C#N)c(N)nc4c32)cc1OC (stereo not drawn) | -3.58%
CCOc1ccccc1Nc1ccc(C(=O)O)cc1[N+](=O)[O-] | 0.59%
CC(C)CCNc1nc(N2CCCC2)c2c(c1C#N)CCN(C)C2 | -2.99%
O=[N+]([O-])/C(N=Nc1ccccc1)=N\Nc1ccccc1 | -0.3%
CC[C@@H](C)[C@@H](C(=O)N1CCN(C(=O)OC(C)(C)C)CC1)n1cc(CCC(=O)O)nn1 | 2.89%
COc1cc2[nH]c(=S)n(Cc3ccc(F)cc3)c(=O)c2cc1OC | -2.77%
NS(=O)(=O)c1ccc(NC2=CC(c3ccc(F)cc3)N(c3ccc(S(N)(=O)=O)cc3)C2=O)cc1 (stereo not drawn) | 1.09%
O=C(Cn1cncn1)N/N=C/c1c2ccccc2cc2ccccc12 | -7.82%
O=C(COC(=O)c1ccccc1SCC(=O)NC1CCCCC1)NC1CCCCC1 | -5.62%
CC(=O)N1CCSc2ccc(S(=O)(=O)N3CCC(C)CC3)cc21 | -0.82%
CCOc1ccc(CCNC(=O)C2=C(C)C(=O)OC23CCC(C)CC3)cc1OCC (stereo not drawn) | -3.37%
COc1ccc(CNC(=O)CN(Cc2ccc(Cl)cc2)S(C)(=O)=O)cc1 | -2.12%
O=C(Nc1cc(S(=O)(=O)N2CCOCC2)ccc1Cl)c1cc(=O)c2ccccc2o1 | 1.24%
CN(Cc1ccccc1)Cc1ccccc1F | 24.1% (active)
COc1ccc(NC(=O)CSc2nnc(Cc3ccccc3)c(=O)n2N)cc1 | -3.17%
O=C(c1ccc(Br)o1)N(c1ccccn1)C1CCCCC1 | -1.56%
Cc1cc(C)c(C)c(S(=O)(=O)N2CCN(C(=O)c3ccc4c(=O)n5c(nc4c3)CCC5)CC2)c1C | -2.52%
